Calls of active or inactive are those of the source. The calls are words filed in the database; no cut-off is given here.
Columns and labels:
[1] = Antioxidant activity assessed as superoxide radical scavenging activity by NBT method; assay type: functional
Summary of the method: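 Riboflavin-photogenerated superoxide was detected by NBT reduction (McCord–Fridovich). The mixture held EDTA 6.0 µM, NaCN 3 µg, riboflavin 2 µM, NBT 50 µM and test substance in methanol, in 58 mM phosphate pH 7.8, 3 mL final. A560 was read before and after illumination. IC50 was taken from the plot of concentration in µM against % inhibition.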

[2] = molecular target: T1, Polyunsaturated fatty acid 5-lipoxygenase (Homo sapiens) (UniProt P09917); assay: Inhibition of 5-lipoxygenase activity at 1000 uM by ferric-xylenol orange peroxide assay relative to control
T1 sequence (whole entry): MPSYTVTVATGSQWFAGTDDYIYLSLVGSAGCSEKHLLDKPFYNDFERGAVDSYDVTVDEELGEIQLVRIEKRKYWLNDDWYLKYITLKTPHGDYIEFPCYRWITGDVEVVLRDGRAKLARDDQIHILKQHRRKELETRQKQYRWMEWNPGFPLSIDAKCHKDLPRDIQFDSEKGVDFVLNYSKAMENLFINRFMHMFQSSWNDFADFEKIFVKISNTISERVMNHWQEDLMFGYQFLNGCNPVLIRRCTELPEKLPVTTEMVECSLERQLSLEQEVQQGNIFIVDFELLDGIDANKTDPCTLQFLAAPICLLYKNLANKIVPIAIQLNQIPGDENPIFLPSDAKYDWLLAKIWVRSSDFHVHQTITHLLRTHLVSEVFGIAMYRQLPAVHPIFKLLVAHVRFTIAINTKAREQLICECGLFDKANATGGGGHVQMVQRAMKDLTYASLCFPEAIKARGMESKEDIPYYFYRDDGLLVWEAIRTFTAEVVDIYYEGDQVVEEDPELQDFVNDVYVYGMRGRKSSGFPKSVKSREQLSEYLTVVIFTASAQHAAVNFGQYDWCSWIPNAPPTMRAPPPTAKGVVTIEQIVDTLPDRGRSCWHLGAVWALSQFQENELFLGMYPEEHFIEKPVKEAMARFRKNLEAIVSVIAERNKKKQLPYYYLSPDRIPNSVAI
Summary of the method: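 Modified ferric-xylenol orange peroxide assay. 5-Lipoxygenase with test substance and linoleic acid (80 mM) in 50 mM phosphate pH 6.3 was incubated 5 min. Ferric-xylenol orange reagent in perchloric acid was then added and A585 read 2 min later. Percent inhibition is relative to the control. Triplicates averaged.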

[3] = test system: Radical scavenging activity; assay: Antioxidant activity assessed as DPPH free radical scavenging activity; assay type: functional
Summary of the method: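 DPPH was used as a […] methanolic solution and mixed with a range of test concentrations. Mixtures stood in the dark for 50 min, then absorbance at 517 nm was read against a blank. Run in triplicate and averaged.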

Rattus norvegicus [4] = assay: Antiinflammatory activity against carrageenan-induced paw edema in Wistar rat at 200 mg/kg, po administered 1 hr before inflammation induction measured after 3 hrs of carrageenan challenge relative to control; assay type: functional
Summary of the method: (§1)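 Wistar rats of either sex, 180-220 g, groups of six. Test material suspended in 1% Tween-80 and given orally 1 h before 0.1 mL of 1% w/v carrageenan in saline was injected subplantar into the left hind paw. Vehicle controls received 1% Tween-80 at 10 mL/kg. Paw volume was read by plethysmometer at 0 and 3 h. Percent inhibition compares mean edema volume with the control group.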

Rattus norvegicus [5] = assay: Antiinflammatory activity against carrageenan-induced paw edema in Wistar rat at 25 mg/kg, po administered 1 hr before inflammation induction measured after 3 hrs of carrageenan challenge relative to control; assay type: functional; summary of the method: as §1

Row | Structure (SMILES) | IC50 [1] [µM] | Activity [2] | IC50 [3] [µM] | inhibition in vivo at 200 mg/kg (Rattus norvegicus [4]) [%] | Activity (Rattus norvegicus [5]) [%]
1 | C=C1[C@H]2[C@H](O[C@@H]3O[C@H](CO)[C@@H](O)[C@H](O)[C@H]3OC(=O)c3ccc(O)cc3)OC=C(C(=O)O)[C@H]2C[C@@H]1O |  | inactive |  |  | 
2 | COc1ccc(O)c(C(C)(C)C)c1.COc1ccc(O)cc1C(C)(C)C [BUTYLATED HYDROXYANISOLE] | 966 |  | 18 |  | 
3 | C[C@H]1[C@H]2[C@H](O[C@@H]3O[C@H](CO)[C@@H](O)[C@H](O)[C@H]3OC(=O)c3ccc(O)cc3)OC=C(C(=O)O)[C@H]2C[C@@H]1O |  | inactive |  |  | 
4 | COc1cc(/C=C/C(=O)OC[C@H]2O[C@@H](O[C@@H]3OC=C(C(=O)O)[C@H]4CC[C@](C)(O)[C@@H]34)[C@H](OC(=O)c3ccc(O)cc3)[C@@H](O)[C@@H]2O)ccc1O |  | inactive |  | 20 | 
5 | O=C([O-])Cc1ccccc1Nc1c(Cl)cccc1Cl.[Na+] [DICLOFENAC SODIUM] |  |  |  |  | 62

Now from value to compound, other results behind:

Row | IC50 [1] [µM] | Activity [2] | IC50 [3] [µM] | Structure (SMILES) | inhibition in vivo at 200 mg/kg (Rattus norvegicus [4]) [%] | Activity (Rattus norvegicus [5]) [%]
6 | 24.3 | inactive | 15.2 | C[C@]1(O)CC[C@@H]2C(C(=O)O)=CO[C@@H](O[C@@H]3O[C@H](COC(=O)/C=C/c4ccc(O)c(O)c4)[C@@H](O)[C@H](O)[C@H]3OC(=O)c3ccc(O)cc3)[C@@H]21 |  | 
7 | 381 |  | 19 | Cc1cc(C(C)(C)C)c(O)c(C(C)(C)C)c1 [BUTYLATED HYDROXYTOLUENE] |  | 
8 | 31.9 | inactive | 11.4 | C[C@H]1[C@H]2[C@H](O[C@@H]3O[C@H](COC(=O)/C=C/c4ccc(O)c(O)c4)[C@@H](O)[C@H](O)[C@H]3OC(=O)c3ccc(O)cc3)OC=C(C(=O)O)[C@H]2C[C@@H]1O |  | 
9 |  | inactive |  | O=C(OCC1=C[C@@H](O)[C@@H]2C=CO[C@@H](O[C@@H]3O[C@H](CO)[C@@H](O)[C@H](O)[C@H]3O)[C@H]12)c1ccc(O)cc1 |  | 
10 |  | inactive |  | C[C@]1(O)CC[C@@H]2C(C(=O)O)=CO[C@@H](O[C@@H]3O[C@H](CO)[C@@H](O)[C@H](O)[C@H]3OC(=O)c3ccc(O)cc3)[C@@H]21 |  | 
11 | 32 | inactive | 10.9 | C=C1[C@H]2[C@H](O[C@@H]3O[C@H](COC(=O)/C=C/c4ccc(O)c(O)c4)[C@@H](O)[C@H](O)[C@H]3OC(=O)c3ccc(O)cc3)OC=C(C(=O)O)[C@H]2C[C@@H]1O |  | 

— ChEMBL document CHEMBL1148970, “New acylated iridoid glucosides from Vitex altissima” (J Nat Prod, 2004)
